FLuc inhib CS: firefly luciferase enzyme inhibitors, primary screen, artefact control for luciferase-based inhibitor screens, biochemical, luminescence, ATPLite; Luciferin 4-monooxygenase (Photinus pyralis), P08659; 10 min; AID 1006, 2008; 1.5% of 200,000 active; inhibition, % at 10 µM;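 active = inhibition above about 50% when tested at 10 µM, limit read from the data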
Target sequence (P08659 whole entry, looked up): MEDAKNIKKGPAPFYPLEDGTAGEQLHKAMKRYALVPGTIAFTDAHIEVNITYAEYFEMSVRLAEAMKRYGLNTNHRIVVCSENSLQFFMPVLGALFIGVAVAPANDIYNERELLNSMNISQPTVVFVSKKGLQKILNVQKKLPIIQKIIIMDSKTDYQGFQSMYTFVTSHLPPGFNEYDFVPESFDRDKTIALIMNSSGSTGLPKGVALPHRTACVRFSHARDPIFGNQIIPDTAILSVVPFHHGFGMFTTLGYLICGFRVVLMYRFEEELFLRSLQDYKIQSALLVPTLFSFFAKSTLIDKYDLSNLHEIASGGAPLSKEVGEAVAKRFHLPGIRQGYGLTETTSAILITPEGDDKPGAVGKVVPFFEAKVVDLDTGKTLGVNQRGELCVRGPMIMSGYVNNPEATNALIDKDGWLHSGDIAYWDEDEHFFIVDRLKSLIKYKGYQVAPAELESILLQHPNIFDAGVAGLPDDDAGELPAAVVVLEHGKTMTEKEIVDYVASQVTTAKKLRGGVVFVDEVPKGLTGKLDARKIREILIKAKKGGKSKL
NF-kB neuron act: activators of NF-kB expression in neurons, primary screen, cell-based, HTS; human neuronal cells, NF-kB reporter expression; hits give high values; fold change at 12.5 µM; 1.6% of 190,000 active; AID 1239, 2008; in the data active = fold change above about 3.3
FLuc stim CS: FLuc activators, initial screening, artefact control for FLuc-dependent activation tests, biochemical, ATPlite luminescence | Luciferin 4-monooxygenase (Photinus pyralis), P08659 | ATPlite luciferase biochemical, 10 min; 0 = ATP-free wells, 1 = DMSO control | activation factor at 10 µM | 200,000 tested, under 10 active;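 active = luciferase activation factor, scaled between plate controls, of at least 2 with compound at 10 µM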
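Material: luciferase plus luciferin reagent, cell-free. Medium: PBS buffer for ATP. Also added: ATP substrate, dispensed from a 10.24 µM working solution in PBS. Doses: test compounds dosed from 2 mM stocks in 100% DMSO. Incubation: 10 min post-reagent at room temperature. Technique: light output (luminescence). Read-out basis: luminescence gain marking luciferase activators.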
APP 5'UTR act: activators of APP 5'UTR luciferase reporter, primary screen, SH-SY5Y cells. AID 1276, 2008. 1% of 190,000 active. activation, % at 2 µM. SH-SY5Y APP 5'UTR luciferase reporter, luminescence; zero percent = DMSO vehicle wells;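 active = activation above a set limit, based on mean plus 3 SD of controls, cut at about 140% in these data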
STAT1 activator: STAT1 signaling activators, primary screen, cell-based, HTS, luciferase reporter; NIH 3T3 STAT1-luciferase reporter, IFN-gamma, luminescence; 100% = IFN-gamma alone, no compound; activation (% of control), % at 5.5 µM; 2.6% of 200,000 active; AID 932, 2007;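 active = activation above the screen-wide mean activation plus 3 SD, cut at about 130% in these data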
sdo1 growth: growth rescue of sdo1-depleted yeast, primary screen, S. cerevisiae, bone marrow failure model | S. cerevisiae sdo1-depleted JHY4D growth rescue, OD600 30 h; hits give high values; pdr5 snq2 efflux-pump mutant strain | z-score at 10 µM | 0.21% of 140,000 active;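 active = z-score above 3 at both the 24 hr and the 30 hr optical density reads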
A number is an active result. Rows were chosen to be rich in hits. Some 4.3% of all compounds tested hit in one or more screens of this group.

What do the screens show for `CCCCN(C(=S)NC(=O)c1cc(OC)c(OC)c(OC)c1)c1c(N)n(Cc2ccccc2)c(=O)[nH]c1=O`?
FLuc inhib CS: inactive; NF-kB neuron act: inactive; FLuc stim CS: inactive; APP 5'UTR act: inactive; STAT1 activator: inactive; sdo1 growth: inactive

How did COc1ccc(C2C(=O)c3ccccc3C2=O)cc1OC do in these assays?
FLuc inhib CS: 82.3; NF-kB neuron act: inactive; FLuc stim CS: inactive; APP 5'UTR act: inactive; STAT1 activator: inactive

How did CC(C)CN(C)Cc1c(C(=O)N2CCc3ccccc3C2)nc2ccc(Cl)cn12 do in these assays?
FLuc inhib CS: inactive; NF-kB neuron act: 5.1; FLuc stim CS: inactive; APP 5'UTR act: inactive; STAT1 activator: inactive

How did CCCCN(C(=O)/C=C/c1ccco1)c1c(N)n(Cc2ccccc2)c(=O)[nH]c1=O do in these assays?
FLuc inhib CS: inactive; NF-kB neuron act: inactive; FLuc stim CS: inactive; APP 5'UTR act: inactive; STAT1 activator: inactive

What do the screens show for `CCN1C(=C2C(=O)c3ccccc3C2=O)C=Cc2ccccc21`?
FLuc inhib CS: inactive; NF-kB neuron act: inactive; FLuc stim CS: inactive; APP 5'UTR act: inactive; STAT1 activator: inactive; sdo1 growth: inactive

Results for O=c1c2ccccc2nnn1COc1cccc2ccccc12 ?
FLuc inhib CS: inactive; NF-kB neuron act: inactive; FLuc stim CS: inactive; APP 5'UTR act: inactive; STAT1 activator: 130

What do the screens show for `C/C(=N\N1CCN(C2c3ccccc3-c3ccccc32)CC1)c1cccnc1`?
FLuc inhib CS: inactive; NF-kB neuron act: inactive; FLuc stim CS: inactive; APP 5'UTR act: inactive; STAT1 activator: inactive; sdo1 growth: inactive

How did Cc1ccc(/C=N/Nc2ccc3ccccc3n2)o1 do in these assays?
FLuc inhib CS: 87.1; NF-kB neuron act: inactive; FLuc stim CS: inactive; APP 5'UTR act: 182.9; STAT1 activator: inactive

Results for CCC(C)NCCCCOc1cc(C)cc(C(C)C)c1 (stereo unspecified) ?
FLuc inhib CS: inactive; NF-kB neuron act: inactive; FLuc stim CS: inactive; APP 5'UTR act: inactive; STAT1 activator: inactive; sdo1 growth: inactive

What do the screens show for `C=CCNC(=O)COc1ccccc1C#N`?
FLuc inhib CS: inactive; NF-kB neuron act: inactive; FLuc stim CS: inactive; APP 5'UTR act: inactive; STAT1 activator: inactive

What do the screens show for `O=[N+]([O-])c1ccc(O)c(/C=N/Nc2ccccc2Cl)c1`?
FLuc inhib CS: inactive; NF-kB neuron act: inactive; FLuc stim CS: inactive; APP 5'UTR act: inactive; STAT1 activator: inactive

How did COc1ccc(NC(=O)c2ccc(NCC3CCCO3)c([N+](=O)[O-])c2)cc1 (stereo unspecified) do in these assays?
FLuc inhib CS: inactive; NF-kB neuron act: inactive; FLuc stim CS: inactive; APP 5'UTR act: inactive; STAT1 activator: inactive

How did CCN1C(=O)/C(=C/c2cnn(CC)c2C)SC1=S do in these assays?
FLuc inhib CS: inactive; NF-kB neuron act: inactive; FLuc stim CS: inactive; APP 5'UTR act: inactive; STAT1 activator: inactive; sdo1 growth: inactive

What do the screens show for `Cc1ccccc1-c1nnc(-c2ccccc2)o1`?
FLuc inhib CS: inactive; NF-kB neuron act: 4.16; FLuc stim CS: inactive; APP 5'UTR act: 137.6; STAT1 activator: 131.2; sdo1 growth: inactive

How did CC(C)CN1C(=O)c2ccc(NC(=O)c3ccco3)cc2C1=O do in these assays?
FLuc inhib CS: inactive; NF-kB neuron act: inactive; FLuc stim CS: inactive; APP 5'UTR act: inactive; STAT1 activator: 129.8

Results for O=C(O)C(=O)/C(=C\c1ccc(Cl)cc1)c1ccc2ccccc2n1 ?
FLuc inhib CS: inactive; NF-kB neuron act: inactive; FLuc stim CS: inactive; APP 5'UTR act: inactive; STAT1 activator: 130

How did N#Cc1ccc(NCC(=O)Nc2ccc3c(c2)OCCO3)cc1 do in these assays?
FLuc inhib CS: inactive; NF-kB neuron act: inactive; FLuc stim CS: inactive; APP 5'UTR act: inactive; STAT1 activator: inactive

What do the screens show for `COCCn1cc(C(=O)N2CCC(C)CC2)c2c3ccccc3n(C)c2c1=O`?
FLuc inhib CS: inactive; NF-kB neuron act: inactive; FLuc stim CS: inactive; APP 5'UTR act: inactive; STAT1 activator: inactive; sdo1 growth: inactive

How did CCOC(=O)COc1ccc2c3c(c(=O)oc2c1C)CCC3 do in these assays?
FLuc inhib CS: inactive; NF-kB neuron act: 4.8; FLuc stim CS: inactive; APP 5'UTR act: inactive; STAT1 activator: inactive; sdo1 growth: inactive

Results for O=c1c2ccccc2nnn1COc1ccc(Cl)cc1Br ?
FLuc inhib CS: inactive; NF-kB neuron act: inactive; FLuc stim CS: inactive; APP 5'UTR act: inactive; STAT1 activator: 133

How did N#Cc1ccc(CSc2nnc3[nH]c(=O)cc(N)n23)cc1 do in these assays?
FLuc inhib CS: inactive; NF-kB neuron act: inactive; FLuc stim CS: inactive; APP 5'UTR act: inactive; STAT1 activator: inactive

How did CN(Cc1ccco1)C(=O)Cn1nc(-c2ccc(Cl)cc2)ccc1=O do in these assays?
FLuc inhib CS: inactive; NF-kB neuron act: inactive; FLuc stim CS: inactive; APP 5'UTR act: inactive; STAT1 activator: inactive

What do the screens show for `CN=c1scc(-c2ccccc2F)n1/N=C(\C)c1cccnc1`?
FLuc inhib CS: 73.0; NF-kB neuron act: 5.97; FLuc stim CS: inactive; APP 5'UTR act: 186.4; STAT1 activator: 131.8

How did Cc1ccc2nc(-c3ccc(NC(=S)NC(=O)CC(C)C)cc3)sc2c1 do in these assays?
FLuc inhib CS: inactive; NF-kB neuron act: inactive; FLuc stim CS: inactive; APP 5'UTR act: inactive; STAT1 activator: inactive; sdo1 growth: inactive

How did CCCCCc1ccc(-c2ccc(/C=C/C(=O)O)cc2)nc1 do in these assays?
FLuc inhib CS: 78; NF-kB neuron act: 4.6; FLuc stim CS: inactive; APP 5'UTR act: inactive; STAT1 activator: inactive; sdo1 growth: inactive

What do the screens show for `CC(C)CC(=O)Nc1ccc(-c2cn3ccsc3n2)cc1`?
FLuc inhib CS: 91.6; NF-kB neuron act: 6.66; FLuc stim CS: inactive; APP 5'UTR act: 169.3; STAT1 activator: inactive; sdo1 growth: inactive

Results for COc1ccc(-c2cn3ccc4ccccc4c3n2)cc1 ?
FLuc inhib CS: 68; NF-kB neuron act: 14; FLuc stim CS: inactive; APP 5'UTR act: 217; STAT1 activator: inactive; sdo1 growth: inactive

Results for CSc1ccc(C2c3[nH]c4ccccc4c3CCN2C(=O)c2cc(C)n(C)n2)cc1 (stereo unspecified) ?
FLuc inhib CS: inactive; NF-kB neuron act: inactive; FLuc stim CS: inactive; APP 5'UTR act: inactive; STAT1 activator: 132

Results for CC(=O)Nc1cc(NC(C)=O)cc(C(=O)OCC(=O)N2CC(C)OC(C)C2)c1 (stereo unspecified) ?
FLuc inhib CS: inactive; NF-kB neuron act: inactive; FLuc stim CS: inactive; APP 5'UTR act: inactive; STAT1 activator: inactive; sdo1 growth: inactive

Results for O=c1cc(-c2cccc(F)c2)[nH]c2ccccc12 ?
FLuc inhib CS: inactive; NF-kB neuron act: inactive; FLuc stim CS: inactive; APP 5'UTR act: inactive; STAT1 activator: inactive; sdo1 growth: inactive

What do the screens show for `COc1ccccc1CCc1nnc(CCC(=O)NC(C)Cc2cccnc2)o1` (stereo unspecified)?
FLuc inhib CS: inactive; NF-kB neuron act: inactive; FLuc stim CS: inactive; APP 5'UTR act: inactive; STAT1 activator: inactive
